Results: ChEMBL document CHEMBL1134343, “Reduction in glucose levels in STZ diabetic rats by 4-(2,2-dimethyl-1-oxopropyl)benzoic acid: a prodrug approach for targeting the liver” (J Med Chem, 2001)

Key:
Rattus norvegicus [1] = assay: Percent efficacy (reduction in blood glucose) at 70 umol/kg in STZ diabetic rats after 11.25 days.; assay type: functional
Method in brief: (§1)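 Sprague-Dawley rats on a high-fat diet made diabetic with STZ 40 mg/kg i.v. (tail vein). Selected by blood glucose >200 mg/dL at day 5 and by an 18 h fast plus oral dextrose load (1.35 g/kg). Dosed orally once daily for 11 days, 70 µmol/kg in CMC/Tween-80 vehicle, N = 9/group. Food removed during the 0–6 h window. Tail-tip glucose at 6 h postdose on days 8 and 11, expressed as percent efficacy (100% = 60 mg/dL).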

Rattus norvegicus [2] = assay: Percent efficacy (reduction in blood glucose) at 70 umol/kg in STZ diabetic rats after 8.25 days.; assay type: functional; method in brief: as §1
[3] = Percent control of glucose in normal 18 hr-fasted rat model dosed at 100 umol/Kg; assay type: functional
Method in brief: (§2)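 Male Sprague-Dawley rats fasted 18 h, single oral dose of 100 µmol/kg in 0.5% carboxymethylcellulose/0.2% Tween-80 in water, or vehicle alone, N = 5/group. Serum glucose and β-hydroxybutyrate measured in cardiac-puncture blood at 3 h postdose. Expressed as percent of vehicle control; Student's t-test.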

[4] = Percent control of beta-hydroxybutyrate in normal 18 hr-fasted rat model dosed at 100 umol/Kg; assay type: functional; method in brief: as §2
[5] = Area under the curve was evaluated by plasma concentration and time curve in normal rat after oral dosing of 300 uM/kg; assay type: ADME, organism-based
Method in brief: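 Normal Sprague-Dawley rats, single oral dose of 300 µmol/kg in 0.5% carboxymethylcellulose/0.2% Tween-80 in water, N = 5/group. Tail-tip blood taken at 2, 4, 7, 8, 24, 36 and 48 h postdose and centrifuged. Plasma AUC0-48h of active metabolite 3.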

Rattus norvegicus [6] = assay: Percent change in liver weight in a 28-day safety study in normal Sprague-Dawley rats at 550 uM/kg/day.; assay type: functional
Method in brief: (§3)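 28-day safety study in normal Sprague-Dawley rats dosed daily at 380, 550 or 700 µmol/kg/day. Body weight given as percent of control. Organ weight calculated as [organ/body weight (treated)]/[organ/body weight (control)]. Significance reported at p < 0.05 and p < 0.01.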

Rattus norvegicus [7] = species on record: Rattus norvegicus; assay: Effective dose against beta- Hydroxybutyrate in Normal 18 hr-fasted rat model; assay type: functional
Rattus norvegicus [8] = assay: Percent change in heart weight in a 28-day safety study in normal Sprague-Dawley rats at 550 uM/kg/day.; assay type: functional; method in brief: as §3
Rattus norvegicus [9] = assay: Percent change in testes weight in a 28-day safety study in normal Sprague-Dawley rats at 380,550, and 700 uM/kg/day.; assay type: functional, Testis; method in brief: as §3
Rattus norvegicus [10] = assay: Percent change in heart weight in a28-day safety study in normal Sprague-Dawley rats at 700 uM/kg/day.; assay type: functional; method in brief: as §3
Rattus norvegicus [11] = assay: Percent change in testes weight in a 28-day safety study in normal Sprague-Dawley rats at 700 uM/kg/day.; assay type: functional, Testis; method in brief: as §3
Rattus norvegicus [12] = assay: Percent change in body weight in a 28-day safety study in normal Sprague-Dawley rats at 700 uM/kg/day.; assay type: functional; method in brief: as §3
Rattus norvegicus [13] = assay: Percent change in liver weight in a 28-day safety study in normal Sprague-Dawley rats at 700 uM/kg/day.; assay type: functional; method in brief: as §3
Rattus norvegicus [14] = assay: Percent change in liver weight in a 28-day safety study in normal Sprague-Dawley rats at 380 uM/kg/day.; assay type: functional; method in brief: as §3
Rattus norvegicus [15] = assay: Percent change in body weight in a 28-day safety study in normal Sprague-Dawley rats at 380 uM/kg/day.; assay type: functional; method in brief: as §3
Rattus norvegicus [16] = assay: Percent change in testes weight in a 28-day safety study in normal Sprague-Dawley rats at 380 uM/kg/day.; assay type: functional, Testis; method in brief: as §3
Rattus norvegicus [17] = assay: Percent change in heart weight in a 28-day safety study in normal Sprague-Dawley rats at 380 uM/kg/day.; assay type: functional; method in brief: as §3
Rattus norvegicus [18] = species on record: Rattus norvegicus; assay: Effective dose of the compound.; assay type: functional

CCCCCCCC/C=C/CCCCCCCC(=O)OCC(COCc1ccc(C(=O)C(C)(C)C)cc1)OC(=O)CCCCCCC/C=C/CCCCCCCC (stereo not drawn)
Efficacy (Rattus norvegicus [1]): 21.8%
Efficacy (Rattus norvegicus [2]): 9.5%
Control [3]: 95.1%
Control [4]: <20.7%

CC(C)(C)C(=O)c1ccc(C(=O)OCC(COC(=O)c2ccc(C(=O)C(C)(C)C)cc2)(COC(=O)c2ccc(C(=O)C(C)(C)C)cc2)COC(=O)c2ccc(C(=O)C(C)(C)C)cc2)cc1
Control [3]: 109.4%
Control [4]: 96.2%

CCCCCCCCCCCCCCCC(=O)OCC(COC(=O)c1ccc(C(=O)C(C)(C)C)cc1)OC(=O)CCCCCCCCCCCCCCC (stereo not drawn)
Efficacy (Rattus norvegicus [1]): <90.2%
Efficacy (Rattus norvegicus [2]): <75.7%
Control [3]: <63%
Control [4]: <20.5%
AUC [5]: 1460 µg·h/mL

CC(C)(C)C(=O)c1ccc(COCc2ccc(COCc3ccc(C(=O)C(C)(C)C)cc3)o2)cc1
Efficacy (Rattus norvegicus [1]): -3.9%
Efficacy (Rattus norvegicus [2]): 6.2%
Control [3]: <79.7%
Control [4]: <17.3%

CCCCCCCCCCCCCCCC(=O)OCC(COCc1ccc(C(=O)C(C)(C)C)cc1)OC(=O)CCCCCCCCCCCCCCC (stereo not drawn)
Efficacy (Rattus norvegicus [1]): -46.4%
Efficacy (Rattus norvegicus [2]): 0.4%
Control [3]: 97.8%
Control [4]: <31.2%

CC(C)(C)C(=O)c1ccc(C(=O)OC(CO)CO)cc1
Efficacy (Rattus norvegicus [1]): <88.1%
Efficacy (Rattus norvegicus [2]): <67.4%
Control [3]: <59.3%
Control [4]: <10.9%
AUC [5]: 1480 µg·h/mL

CC(C)(C)C(=O)c1ccc(COCC(O)CO)cc1 (stereo not drawn)
Efficacy (Rattus norvegicus [1]): 4.3%
Efficacy (Rattus norvegicus [2]): 5.7%
Control [3]: 77.6%
Control [4]: <33.5%

CCCCCCCCCCCCCCCC(=O)OCC(COC(=O)CCCCCCCCCCCCCCC)OC(=O)c1ccc(C(=O)C(C)(C)C)cc1
Efficacy (Rattus norvegicus [1]): <84.7%
Efficacy (Rattus norvegicus [2]): 62.5%
Control [3]: <60.7%
Control [4]: <23.6%
AUC [5]: 885 µg·h/mL

CCCCCCCCOCC(COCCCCCCCC)OC(=O)c1ccc(C(=O)C(C)(C)C)cc1
Control [3]: <82.9%
Control [4]: <20.1%

CC(C)(C)C(=O)c1ccc(CSCCSCc2ccc(C(=O)C(C)(C)C)cc2)cc1
Control [3]: 79.7%
Control [4]: 82.6%

CC(C)(C)C(=O)c1ccc(CSCc2ccccc2)cc1
Control [3]: 68.9%
Control [4]: 59.5%

CCCCCCCCCCCCCCCC(=O)OCC(COC(=O)CCCCCCCCCCCCCCC)OC(=O)CCc1ccc(C(=O)C(C)(C)C)cc1
Efficacy (Rattus norvegicus [1]): <97.5%
Efficacy (Rattus norvegicus [2]): <84%
Control [3]: <71.6%
Control [4]: <24.6%
AUC [5]: 930 µg·h/mL

CC(C)(C)C(=O)c1ccc(C(=O)OCCC(COC(=O)c2ccc(C(=O)C(C)(C)C)cc2)COC(=O)c2ccc(C(=O)C(C)(C)C)cc2)cc1
Change (Rattus norvegicus [6]): 101%
ED50 (Rattus norvegicus [7]): 96.2 mg/kg/day
Control [3]: 98.6%
Control [4]: <28.8%
Change (Rattus norvegicus [8]): 100%
Change (Rattus norvegicus [9]): 100%

CC(C)(C)C(O)c1ccc(C(=O)OCC(COC(=O)c2ccc(C(O)C(C)(C)C)cc2)OC(=O)c2ccc(C(O)C(C)(C)C)cc2)cc1 (stereo not drawn)
Efficacy (Rattus norvegicus [1]): <61%
Efficacy (Rattus norvegicus [2]): 49.8%
Control [3]: <57%
Control [4]: <32.5%
AUC [5]: 1160 µg·h/mL

COCC(COC)OC(=O)c1ccc(C(=O)C(C)(C)C)cc1
Efficacy (Rattus norvegicus [1]): 54.9%
Efficacy (Rattus norvegicus [2]): <75.8%
Control [3]: <69.4%
Control [4]: <15.5%
AUC [5]: 1130 µg·h/mL

CC(C)(C)C(=O)c1ccc(COC/C=C/COCc2ccc(C(=O)C(C)(C)C)cc2)cc1
Efficacy (Rattus norvegicus [1]): -5.3%
Efficacy (Rattus norvegicus [2]): 1.4%
Control [3]: 88.1%
Control [4]: <15%

CC(C)(C)C(=O)c1ccc(C(=O)OCC(O)COC(=O)c2ccc(C(=O)C(C)(C)C)cc2)cc1
Efficacy (Rattus norvegicus [1]): <111.1%
Efficacy (Rattus norvegicus [2]): <99.5%
Control [3]: <58.4%
Control [4]: <11.9%
AUC [5]: 1780 µg·h/mL

CC(C)(C)C(=O)c1ccc(C(=O)OCC(O)CO)cc1 (stereo not drawn)
Efficacy (Rattus norvegicus [1]): <55.1%
Efficacy (Rattus norvegicus [2]): 41.6%
Control [3]: <56.1%
Control [4]: <13.6%
AUC [5]: 1450 µg·h/mL

CC(C)(C)C(=O)c1ccc(COCCN2CCOCC2)cc1
Efficacy (Rattus norvegicus [1]): -5.9%
Efficacy (Rattus norvegicus [2]): <-13.1%
Control [3]: 98.2%
Control [4]: <23.8%

CCCCCCCCCCCCCCCC(=O)OCC(COC(=O)CCCCCCCCCCCCCCC)OCc1ccc(C(=O)C(C)(C)C)cc1
Efficacy (Rattus norvegicus [1]): 35.5%
Efficacy (Rattus norvegicus [2]): 24.8%
ED50 (Rattus norvegicus [7]): 127 mg/kg/day
Control [3]: 111.6%
Control [4]: <57.2%
AUC [5]: 92 µg·h/mL

CC(C)(C)C(=O)c1ccc(COCC(COCc2ccc(C(=O)C(C)(C)C)cc2)OCc2ccc(C(=O)C(C)(C)C)cc2)cc1
Efficacy (Rattus norvegicus [1]): 3.8%
Efficacy (Rattus norvegicus [2]): 25.9%
Control [3]: 74.1%
Control [4]: <19.6%

CC(C)(C)C(=O)c1ccc(COCc2cccc(COCc3ccc(C(=O)C(C)(C)C)cc3)n2)cc1
Efficacy (Rattus norvegicus [1]): -6.8%
Efficacy (Rattus norvegicus [2]): 18.2%
Control [3]: 98.2%
Control [4]: <32.5%

Cc1ccc(C2(C(C)(C)C)OCCO2)cc1
Efficacy (Rattus norvegicus [1]): <64%
Change (Rattus norvegicus [10]): 92%
Efficacy (Rattus norvegicus [2]): <52%
Control [3]: <58%
Change (Rattus norvegicus [11]): <46%
Control [4]: <12%
AUC [5]: 1510 µg·h/mL
Change (Rattus norvegicus [12]): <76%
Change (Rattus norvegicus [13]): 215%

CC(C)(C)C(=O)c1ccc(COCC2(COCc3ccc(C(=O)C(C)(C)C)cc3)CCCO2)cc1
Efficacy (Rattus norvegicus [1]): 40.1%
Efficacy (Rattus norvegicus [2]): 45.6%
Control [3]: <78.1%
Control [4]: <12.7%

CC(C)(C)C(=O)c1ccc(C(=O)OCC(COC(=O)c2ccc(C(=O)C(C)(C)C)cc2)OC(=O)c2ccc(C(=O)C(C)(C)C)cc2)cc1
Efficacy (Rattus norvegicus [1]): <103.6%
Change (Rattus norvegicus [14]): <113%
Change (Rattus norvegicus [15]): 95%
Efficacy (Rattus norvegicus [2]): <103.7%
ED50 (Rattus norvegicus [7]): 88 mg/kg/day
Control [3]: 82.2%
Control [4]: <22.9%
AUC [5]: 128 µg·h/mL
Change (Rattus norvegicus [16]): 102%
Change (Rattus norvegicus [17]): 101%

CC(C)(C)C(=O)c1ccc(C(=O)OCC(CO)(CO)COC(=O)c2ccc(C(=O)C(C)(C)C)cc2)cc1
Control [3]: <68.9%
Control [4]: <14.3%
ED50 (Rattus norvegicus [18]): 3.4 mg/kg/day

CCCCCCCCCCCCCCCC(=O)OC(CO)COC(=O)c1ccc(C(=O)C(C)(C)C)cc1 (stereo not drawn)
Efficacy (Rattus norvegicus [1]): <64.5%
Efficacy (Rattus norvegicus [2]): <69.8%
Control [3]: <60.7%
Control [4]: <22.7%
AUC [5]: 645 µg·h/mL
